Measured values reported in PMC11025564 (The journal of physical chemistry. B, 2018).

Tested on: integrin αIIbβ3 TM complex
Assay type: binding, Human
Settings: ITC, 28 °C, same bicelles
Summary of the method: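 β3 TM peptide (10 μM in cell) titrated with αIIb TM peptide in 10 s injections until saturation. Medium: 43 mM DHPC, 17 mM POPC, 25 mM sodium phosphate, pH 7.4, with 9 mM free DHPC. Heats of dilution of both peptides were subtracted. ΔH° and mole-fraction K_XY were fitted with 1:1 stoichiometry fixed. Peptide amounts were set by UV absorbance.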

αIIb + β3: Human integrin αIIb(A958-P998) and β3(P685-F727) TM peptides incorporating β3(C687S), recombinantly produced; wild-type pair
ΔG° (ΔG° = −RT ln KXY): -20.3 ± 0.042 kJ/mol
TΔS° (ΔS° = (ΔH° − ΔG°)/T): -46.4 ± 0.42 kJ/mol
